Laboratory results: ChEMBL document CHEMBL4706642, “Discovery of a Potent Dual Inhibitor of Acetylcholinesterase and Butyrylcholinesterase with Antioxidant Activity that Alleviates Alzheimer-like Pathology in Old APP/PS1 Mice” (J Med Chem, 2021)
Active and inactive are the calls of the source.

Columns and labels:
[1] = Drug distribution in wild type C57BL6 mouse liver at 2 mg/kg, ip thrice a week for 2 weeks observed after 4 hrs post last dose by HPLC/MS/MS analysis; format: ADME, organism-based; settings: in vivo, 336 h
[2] = Drug concentration in wild type C57BL6 mouse brain at 2 mg/kg, ip thrice a week for 2 weeks observed after 4 hrs post last dose by HPLC/MS/MS analysis; settings: brain
Mus musculus [3] = test: (§1) Antialzheimer activity in 11 months old APP/PS1 double mutant-transgenic mouse model assessed as fiber volley amplitude in CA3 region of hippocampus at 2 mg/kg, ip administered thrice a week for 4 weeks followed by stimulation with 1 to 10 uA EPSP by fluorescence microscopy based electrophysiology method (reference value: 0.826 +/- 0.169 mV/ms); format: functional
In short: (§2)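 Hippocampal slices from male APP/PS1 mice given 2 mg/kg i.p. in saline (or saline alone), three times per week for 4 weeks. Input–output curves were built from evoked fEPSP slopes and fiber volley amplitudes, with values taken at the maximum current intensity. Mean ± SEM of 9 slices from 3 mice per group; two-way ANOVA with Bonferroni post hoc.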

Mus musculus [4] = test: Cognitive enhancing effect in 11 months old APP/PS1 double mutant-transgenic mouse model assessed as effect on number of times animal crossing central area in transparent cage at 2 mg/kg, ip administered thrice a week for 4 weeks by LOF test; format: functional, organism-based
In short: (§3)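 Open-field locomotor test in male APP/PS1 mice after 2 mg/kg i.p. in saline (or vehicle), three times per week for 4 weeks. Read-outs were time spent moving and number of crossings of the central area of a transparent cage. Mean ± SEM, n = 7 per group; one-way ANOVA with Bonferroni post hoc.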

Mus musculus [5] = test: Antiinflammatory activity in 11 months old APP/PS1 double mutant-transgenic mouse model assessed as reduction in GFAP level in hippocampus at 2 mg/kg, ip administered thrice a week for 4 weeks by Hoechst staining based immunofluorescence analysis; format: functional, organism-based
In short: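 Hippocampal GFAP immunofluorescence with Hoechst nuclear counterstain in male APP/PS1 mice after 2 mg/kg i.p. in saline (or vehicle), three times per week for 4 weeks. Mean ± SEM, n = 4 mice per group; one-way ANOVA with Bonferroni post hoc.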

Mus musculus [6] = test: Neuroprotective activity in 11 months old APP/PS1 double mutant-transgenic mouse model assessed as decrease in 4-hydroxy-2-nonenal levels in hippocampus at 2 mg/kg, ip administered thrice a week for 4 weeks by Hoechst staining based immunofluorescence analysis; format: functional, organism-based
In short: (§4)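 Hippocampal 4-hydroxy-2-nonenal was assessed by immunofluorescence with Hoechst counterstain in male APP/PS1 mice given 2 mg/kg i.p. in saline (or vehicle), three times weekly for 4 weeks. Mean ± SEM, n = 4 mice per group; one-way ANOVA with Bonferroni post hoc.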

Mus musculus [7] = test: Antialzheimer activity in 11 months old APP/PS1 double mutant-transgenic mouse model assessed as time interval at which EPSP-evoked calcium-dependent vesicle release in CA3 region of hippocampus causing short-term plasticity at 2 mg/kg, ip administered thrice a week for 4 weeks measured at 10 ms interval by fluorescence microscopy based electrophysiology method (reference value: 2.05 +/- 0.2 ms); format: functional
In short: (§5)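 Paired-pulse facilitation in hippocampal slices from male APP/PS1 mice dosed i.p. with 2 mg/kg in saline (or vehicle), three times per week for 4 weeks. Two EPSPs were evoked at intervals of 10–200 ms, and the index is the R2/R1 fEPSP slope ratio. Mean ± SEM of 9 slices from 3 mice per group; two-way ANOVA with Bonferroni post hoc.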

Mus musculus [8] = test: Neuroprotective activity in 6 months young APP/PS1 double mutant-transgenic mouse model assessed as decrease in 4-hydroxy-2-nonenal levels in hippocampus at 2 mg/kg, ip administered thrice a week for 4 weeks by Hoechst staining based immunofluorescence analysis; format: functional, organism-based; in short: as §4
Mus musculus [9] = test: Antialzheimer activity in 6 months young APP/PS1 double mutant-transgenic mouse model assessed as time interval between two EPSPs in CA3 region of hippocampus at 2 mg/kg, ip administered thrice a week for 4 weeks at 10 ms stimulus interval by fluorescence microscopy based electrophysiology method (reference value: 3.18 +/- 0.8 ms); format: functional; in short: as §5
[10] = Drug distribution in wild type C57BL6 mouse brain at 2 mg/kg, ip thrice a week for 2 weeks observed after 4 hrs post last dose by HPLC/MS/MS analysis; format: ADME, organism-based; settings: in vivo, 336 h
[11] = Antioxidant activity assessed as DPPH radical scavenging activity incubated for 30 mins under dark condition by UV-Vis spectrophotometric analysis; format: functional
Mus musculus [12] = test: (§6) Antialzheimer activity in 11 months old APP/PS1 double mutant-transgenic mouse model assessed as theta burst induced-long term potentiation in CA3 region of hippocampus at 2 mg/kg, ip administered thrice a week for 4 weeks by fluorescence microscopy based electrophysiology method (reference value: 83.9 +/- 21.1 %); format: functional
Mus musculus [13] = test: as §1, with “postsynaptic potential” for “fiber volley amplitude”, “0.293” for “0.826”, “0.105” for “0.169”; format: functional; in short: as §2
Mus musculus [14] = test: Cognitive enhancing effect in 6 months young APP/PS1 double mutant-transgenic mouse model assessed as increase in preference index for object at 2 mg/kg, ip administered thrice a week for 4 weeks by novel object recognition test; format: functional, organism-based
In short: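 Male APP/PS1 mice received 2 mg/kg i.p. in saline (or vehicle), three times per week for 4 weeks. Preference index = time exploring the relocated or novel object divided by total time exploring both objects. Mean ± SEM, n = 7 per group; one-way ANOVA with Bonferroni post hoc.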

Mus musculus [15] = test: Cognitive enhancing effect in 11 months old APP/PS1 double mutant-transgenic mouse model assessed as effect on time spent on moving along the field at 2 mg/kg, ip administered thrice a week for 4 weeks by LOF test; format: functional, organism-based; in short: as §3
Mus musculus [16] = test: Antialzheimer activity in 6 months young APP/PS1 double mutant-transgenic mouse model assessed as amyloid beta42 levels in hippocampus at 2 mg/kg, ip administered thrice a week for 4 weeks by ELISA; format: functional, organism-based
In short: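 Male APP/PS1 mice received 2 mg/kg i.p. in saline (or vehicle), three times weekly for 4 weeks. After the behavioral tests, hippocampus was collected and Aβ40 and Aβ42 were measured with a specific ELISA kit. Mean ± SEM, n = 7 mice per group; one-way ANOVA with Bonferroni post hoc.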

Acetylcholinesterase = Acetylcholinesterase (Homo sapiens, UniProt P22303); test: Inhibition of recombinant human AChE using acetylthiocholineiodide as substrate preincubated for 20 mins followed by substrate addition by Ellman's method
Chain of Acetylcholinesterase (P22303 whole entry): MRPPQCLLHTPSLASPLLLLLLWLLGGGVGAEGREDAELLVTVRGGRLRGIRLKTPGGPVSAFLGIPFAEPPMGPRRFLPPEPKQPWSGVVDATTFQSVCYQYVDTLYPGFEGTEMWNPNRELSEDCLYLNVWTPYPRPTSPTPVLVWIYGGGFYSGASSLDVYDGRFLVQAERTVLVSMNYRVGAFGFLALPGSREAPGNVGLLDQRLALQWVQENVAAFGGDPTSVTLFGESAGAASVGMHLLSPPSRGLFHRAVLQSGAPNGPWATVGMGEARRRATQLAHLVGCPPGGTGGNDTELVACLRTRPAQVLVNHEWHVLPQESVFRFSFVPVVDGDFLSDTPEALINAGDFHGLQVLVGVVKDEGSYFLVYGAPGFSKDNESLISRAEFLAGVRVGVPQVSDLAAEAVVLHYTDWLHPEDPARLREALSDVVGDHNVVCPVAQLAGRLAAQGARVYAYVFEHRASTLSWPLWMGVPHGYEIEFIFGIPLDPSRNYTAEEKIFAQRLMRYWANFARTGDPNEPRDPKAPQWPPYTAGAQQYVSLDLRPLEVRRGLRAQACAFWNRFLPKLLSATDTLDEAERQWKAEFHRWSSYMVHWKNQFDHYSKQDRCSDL
In short: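 Enzyme was 0.02 U/mL human recombinant AChE or human serum BChE. Non-enzymatic hydrolysis was corrected. IC50 came from a % inhibition vs log[I] regression. Selectivity = IC50 hBChE/IC50 hAChE. Mean ± SEM of ≥2 experiments, each in duplicate/triplicate.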

[17] = Selectivity index, ratio of IC50 for human serum BChE using butyrylthiocholineiodide as substrate to IC50 for recombinant human AChE using acetylthiocholine iodide as substrate
In short: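 Ellman spectrophotometric assay in 0.1 M phosphate buffer, pH 8.0, with 340 μM DTNB. Enzyme was 0.02 U/mL human recombinant AChE or human serum BChE. […] Then 550 μM ATCh or BTCh was added, and A412 was followed for 210 s. Non-enzymatic hydrolysis was corrected. IC50 came from a % inhibition vs log[I] regression. Selectivity = IC50 hBChE/IC50 hAChE. Mean ± SEM of ≥2 experiments, each in duplicate/triplicate.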

Mus musculus [18] = test: as §6, with “6” for “11”, “young” for “old”, “134.1” for “83.9”, “13.1” for “21.1”; format: functional
[19] = Permeability of the compound in PBS/EtOH buffer (70:30) by PAMPA-BBB assay; format: ADME; settings: read-out: permeability
In short: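 PAMPA-BBB permeability, reported as Pe in 10⁻⁶ cm s⁻¹, with CNS+ defined as Pe > 5.1. Mean ± SD of three experiments, each in triplicate.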

Which Drug uptake [1] does the source give for `COc1cc(CNC(=O)CCCCCCNc2c3c(nc4cc(Cl)ccc24)CC2C=C(C)CC3C2)ccc1O` (stereo not given) here?
Its Drug uptake is “Active”.

What about the concentration at 336 h [2] of the same compound?
Its concentration at 336 h is 1580 ng/g.

What about the Activity (Mus musculus [3]) of the same compound?
Its Activity is 0.808 mV.

And the Activity (Mus musculus [4])?
The Activity was “inactive”.

What about the Activity (Mus musculus [5]) of the same compound?
The Activity was “Active”.

What about the Activity (Mus musculus [6]) of the same compound?
Its Activity is “Active”.

And the Time (Mus musculus [7])?
The Time was 2.32 ms.

What about the Activity (Mus musculus [8]) of the same compound?
The Activity was “inactive”.

What about the Time (Mus musculus [9]) of the same compound?
The Time was 3.44 ms.

And the Drug uptake [10]?
Its Drug uptake is “Active”.

What about the IC50 [11] of the same compound?
Its IC50 is 55.4 µM.

And the Activity (Mus musculus [12])?
Its Activity is 124.3%.

And the Activity (Mus musculus [13])?
Its Activity is 0.545 mV/ms.

What about the Activity (Mus musculus [14]) of the same compound?
The Activity was “inactive”.

What about the Activity (Mus musculus [15]) of the same compound?
Its Activity is “inactive”.

What about the Activity (Mus musculus [16]) of the same compound?
Its Activity is “inactive”.

What about the IC50 (Acetylcholinesterase) of the same compound?
Its IC50 is 0.00077 µM.

And the Ratio IC50 [17]?
Its Ratio IC50 is 39.7.

And the Activity (Mus musculus [18])?
Its Activity is 275.6%.

And the Papp [19]?
The Papp was 172 nm/s.

Which Drug uptake [1] does the source give for `COc1cc(CNC(=O)Cc2cn(CCCCC3=CC4Cc5nc6cc(Cl)ccc6c(N)c5C(C3)C4)nn2)ccc1O` (stereo not given) here?
Its Drug uptake is “Active”.

And the concentration at 336 h [2]?
The concentration at 336 h was 18900 ng/g.

And the Activity (Mus musculus [3])?
Its Activity is 1.039 mV.

What about the Activity (Mus musculus [4]) of the same compound?
The Activity was “inactive”.

What about the Activity (Mus musculus [5]) of the same compound?
Its Activity is “Active”.

What about the Activity (Mus musculus [6]) of the same compound?
Its Activity is “Active”.

What about the Time (Mus musculus [7]) of the same compound?
Its Time is 1.96 ms.

And the Activity (Mus musculus [8])?
Its Activity is “inactive”.

And the Time (Mus musculus [9])?
The Time was 1.93 ms.

And the Drug uptake [10]?
Its Drug uptake is “Active”.

What about the IC50 [11] of the same compound?
Its IC50 is 92 µM.

And the Activity (Mus musculus [12])?
Its Activity is 111%.

And the Activity (Mus musculus [13])?
The Activity was 0.652 mV/ms.

And the Activity (Mus musculus [14])?
The Activity was “inactive”.

What about the Activity (Mus musculus [15]) of the same compound?
The Activity was “inactive”.

And the Activity (Mus musculus [16])?
Its Activity is “inactive”.

What about the IC50 (Acetylcholinesterase) of the same compound?
The IC50 was 0.00106 µM.

What about the Ratio IC50 [17] of the same compound?
Its Ratio IC50 is 6.9.

What about the Activity (Mus musculus [18]) of the same compound?
The Activity was 397.3%.

What about the Papp [19] of the same compound?
Its Papp is 88 nm/s.
